PMC10613959 (Toxicological Sciences, 2023)
Read-outs that look alike come from different tables or passages of the source. Each block holds one molecule with its values, some of them ahead of it.

What was measured:
[1] = Blood partitioning assay for Rbp; type: in vitro ADME; settings: both, human
How it was run: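 Fresh pooled mixed-gender human whole blood (lithium heparin) and reference plasma centrifuged from the same blood were each incubated with 5 µM test compound at 37°C, n = 3. Reactions were stopped at 0 and 60 min. Rbp was derived by LC-MS/MS from test compound concentration in control plasma versus whole-blood supernatant. Chlorthalidone 5 µM served as positive control.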

Cross filtration = type: in vitro ADME; settings: both, human, pooled human plasma
How it was run: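 Modified cross-ultrafiltration: 10 µM test compound in pooled mixed-gender human plasma, 60 min at 37°C, n = 3, then ultrafiltered beside blank plasma. Each retentate was mixed into the partner filtrate and the regenerated samples analysed by LC-MS/MS. Warfarin 10 µM was positive control. Stability was checked at 60 min against non-incubated control. Recovery-corrected mean PPB from filtrate; Fup = 100 − PPB.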

[2] = Ex vivo skin penetration study of radiolabeled OMC; type: in vitro ADME; settings: human skin; for Dermal delivery (Epidermis + Dermis + Receptor fluid), 14C-OMC / Dermis, distribution of 14C-OMC / Epidermis, distribution of 14C-OMC / Receptor fluid, distribution of 14C-OMC / Skin excess, distribution of 14C-OMC / Total recovery, 14C-OMC / Total strips (1–20), distribution of 14C-OMC: mean
How it was run: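 Dermatomed skin, 350–450 µm, in flow-through diffusion cells (1 cm2 area), unoccluded, surface at 32°C ± 1°C. Receptor fluid (5% w/w BSA, 0.9% NaCl) flowed at 1.5 ml/h and was collected hourly. Runs ended at 30 min, 1, 2, 4, 8 h (n = 5) or 24 h (n = 12). Up to 20 tape strips; epidermis heat-separated from dermis; compartments counted by scintillation. Dermal delivery = epidermis + dermis + receptor fluid.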

[3] = Metabolic stability in primary human hepatocytes in suspension; type: in vitro ADME; settings: human, cryopreserved human hepatocytes in suspension (5 donor pool)
How it was run: (§1)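 Cryopreserved human hepatocytes (5-donor pool, 0.8 × 10^6 cells/ml) in Williams E medium (25 mM HEPES, 2 mM L-glutamine) were incubated with test compound at 0.1, 1 and 10 µM, 37°C, n = 3. Sampled at 0, 15, 60, 90, 180 and 240 min; solvent ≤0.5% DMSO or 1% ACN. Heat-inactivated hepatocytes were the negative control. Parent loss was measured by LC-MS. CLint = −k·V (k, slope of log concentration vs time; V, incubation volume/cell number).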

human hepatocytes = test: as above; type: in vitro ADME; settings: human suspension hepatocytes; compared with Naloxone
How it was run: as §1

[4] = Skin absorption parameters; set-up: species or system human; settings: Fitted; for Vehicle/water partition coefficient: vehicle/formulation specific
How it was run: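 A skin model in GastroPlus TCAT started from in silico predicted values for the vehicle, stratum corneum, epidermis and dermis. Its diffusivities and partition coefficients were fitted to skin penetration data: receptor-fluid time course where available, plus skin wash and layer distribution. Parameters were adjusted to minimise model–data difference and then used in the human dermal model. Vehicle/water partitioning is formulation-specific.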

[5] = Scaling of in vitro CLint to in vivo CLint and CLliver; set-up: species or system human; settings: scaled from the mean in vitro CLint
How it was run: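 Mean in vitro hepatocyte CLint was scaled to in vivo CLint (l/h) using a scaling factor: million cells per gram of liver × grams of liver weight. In vivo CLint was then converted to hepatic clearance with two variations of the well-stirred liver model.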

[6] = PBK population simulation of plasma concentrations; set-up: species or system human
How it was run: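 GastroPlus population simulations reproduced the clinical designs. Lotion or non-aerosol spray, 2 mg/cm2 over 75% body surface, once at 0 h on day 1 and 4 times daily at 2-h intervals on days 2–4 (mixed multiple-dose profile). Alternatively, a 4% formulation over 90% body surface, about 22 mg/kg bw, in 3 male and 3 female subjects. Simulated-mean/observed-mean ratios for Cmax and AUC0−t; 10th–90th percentiles generated.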

[7] = human plasma, topical sunscreen, ref Matta et al., 2020, cited from earlier work
[8] = human skin, cited from earlier work
[9] = ref Shand, 1976; cited from earlier work
[10] = target dose 300 µg/cm^2, ref SCCS, 2021

- blood plasma ratio at 60 min, 5 µM [1]: 0.73
- fraction unbound at 60 min, 10 µM (Cross filtration): 0.0004
- dermal delivered fraction of the applied dose ([2]; all the conditions (30 min to 24 h), target dose 200 µg/cm^2): less than 0.5%
- Dermal delivery (Epidermis + Dermis + Receptor fluid), 14C-OMC ([2]; terminated at 30 min): 0.10%
- Dermis, distribution of 14C-OMC ([2]; terminated at 30 min): 0.004%
- Epidermis, distribution of 14C-OMC ([2]; terminated at 30 min): 0.07%
- Receptor fluid, distribution of 14C-OMC ([2]; terminated at 30 min): 0.02%
- Skin excess, distribution of 14C-OMC ([2]; terminated at 30 min): 91.04%
- Total recovery, 14C-OMC ([2]; terminated at 30 min): 91.65%
- Total strips (1–20), distribution of 14C-OMC ([2]; terminated at 30 min): 0.51%
- Dermal delivery (Epidermis + Dermis + Receptor fluid), 14C-OMC ([2]; terminated at 1 h): 0.06%
- Dermis, distribution of 14C-OMC ([2]; terminated at 1 h): 0.01%
- Epidermis, distribution of 14C-OMC ([2]; terminated at 1 h): 0.04%
- Receptor fluid, distribution of 14C-OMC ([2]; terminated at 1 h): 0.003%
- Skin excess, distribution of 14C-OMC ([2]; terminated at 1 h): 112.02%
- Total recovery, 14C-OMC ([2]; terminated at 1 h): 112.38%
- Total strips (1–20), distribution of 14C-OMC ([2]; terminated at 1 h): 0.30%
- Dermal delivery (Epidermis + Dermis + Receptor fluid), 14C-OMC ([2]; terminated at 2 h): 0.11%
- Dermis, distribution of 14C-OMC ([2]; terminated at 2 h): 0.005%
- Epidermis, distribution of 14C-OMC ([2]; terminated at 2 h): 0.06%
- Receptor fluid, distribution of 14C-OMC ([2]; terminated at 2 h): 0.04%
- Skin excess, distribution of 14C-OMC ([2]; terminated at 2 h): 89.22%
- Total recovery, 14C-OMC ([2]; terminated at 2 h): 90.06%
- Total strips (1–20), distribution of 14C-OMC ([2]; terminated at 2 h): 0.73%
- Dermal delivery (Epidermis + Dermis + Receptor fluid), 14C-OMC ([2]; terminated at 4 h): 0.12%
- Dermis, distribution of 14C-OMC ([2]; terminated at 4 h): 0.01%
- Epidermis, distribution of 14C-OMC ([2]; terminated at 4 h): 0.05%
- Receptor fluid, distribution of 14C-OMC ([2]; terminated at 4 h): 0.06%
- Skin excess, distribution of 14C-OMC ([2]; terminated at 4 h): 100.26%
- Total recovery, 14C-OMC ([2]; terminated at 4 h): 100.75%
- Total strips (1–20), distribution of 14C-OMC ([2]; terminated at 4 h): 0.37%
- Dermal delivery (Epidermis + Dermis + Receptor fluid), 14C-OMC ([2]; terminated at 8 h): 0.20%
- Dermis, distribution of 14C-OMC ([2]; terminated at 8 h): 0.01%
- Epidermis, distribution of 14C-OMC ([2]; terminated at 8 h): 0.10%
- Receptor fluid, distribution of 14C-OMC ([2]; terminated at 8 h): 0.09%
- Skin excess, distribution of 14C-OMC ([2]; terminated at 8 h): 113.76%
- Total recovery, 14C-OMC ([2]; terminated at 8 h): 114.46%
- Total strips (1–20), distribution of 14C-OMC ([2]; terminated at 8 h): 0.50%
- Dermal delivery (Epidermis + Dermis + Receptor fluid), 14C-OMC ([2]; terminated at 24 h): 0.28%
- Dermis, distribution of 14C-OMC ([2]; terminated at 24 h): 0.02%
- Epidermis, distribution of 14C-OMC ([2]; terminated at 24 h): 0.21%
- Receptor fluid, distribution of 14C-OMC ([2]; terminated at 24 h): 0.06%
- Skin excess, distribution of 14C-OMC ([2]; terminated at 24 h): 100.26%
- Total recovery, 14C-OMC ([2]; terminated at 24 h): 100.96%
- Total strips (1–20), distribution of 14C-OMC ([2]; terminated at 24 h): 0.41%
- hepatocyte CLint [3]: 43.3 µL/min/1e6 cells
- hepatocyte CLint at 10 µM [3]: 43.3 µL/min/1e6 cells
- depletion in suspension hepatocytes (human hepatocytes): medium to fast depletion
- Dermis diffusivity [4]: 1.0E−07 cm^2/s
- Dermis/water partition coefficient [4]: 7.0E−01
- Epidermis diffusivity [4]: 3.0E−08 cm^2/s
- Epidermis/water partition coefficient [4]: 2.0E+01
- Stratum corneum diffusivity [4]: 2.0E−10 cm^2/s
- Stratum corneum/water partition coefficient [4]: 4.5E+02
- Vehicle diffusivity [4]: 7.0E−12 cm^2/s
- Vehicle/water partition coefficient [4]: 1.5E+05
- In vivo CLint scaled [5]: 312.0 l/h/kg liver
- AUC0 − t Fold Difference (Simulated Mean/Observed Mean) ([6]; Day 1): 1.5
- Cmax Fold Difference (Simulated Mean/Observed Mean) ([6]; Day 1): 1.5
- AUC0 − t Fold Difference (Simulated Mean/Observed Mean) ([6]; Day 4): 2.7
- Cmax Fold Difference (Simulated Mean/Observed Mean) ([6]; Day 4): 1.3
Compound: CCCCC(CC)COC(=O)C=Cc1ccc(OC)cc1 (stereo not shown) [OMC, octyl methoxycinnamate]
- Observed AUC0 − t, Geometric mean ([7]; Day 1): 21.6 ng·h/mL
- Observed AUC0 − t, Range ([7]; Day 1): 2.7 to 57.7 ng·h/mL
- Observed Cmax, Range ([7]; Day 1): 0.6 to 5 ng/mL
- Observed AUC0 − t, Geometric mean ([7]; Day 4): 103.4 ng·h/mL
- Observed AUC0 − t, Range ([7]; Day 4): 45.1 to 213.5 ng·h/mL
- Observed Cmax, Range ([7]; Day 4): 2.6 to 30.6 ng/mL

- blood plasma ratio at 60 min, 5 µM [1]: 0.73
- fraction unbound at 60 min, 10 µM (Cross filtration): 0.0014
- hepatocyte CLint [3]: 16.9 µL/min/1e6 cells
- hepatocyte CLint at 0.1 µM [3]: 27.8 µL/min/1e6 cells
- hepatocyte CLint at 1 µM [3]: 15.2 µL/min/1e6 cells
- hepatocyte CLint at 10 µM [3]: 7.6 µL/min/1e6 cells
- depletion in suspension hepatocytes (human hepatocytes): medium to fast depletion
- Dermis diffusivity [4]: 6.0E−08 cm^2/s
- Dermis/water partition coefficient [4]: 7.0E−01
- Epidermis diffusivity [4]: 2.0E−08 cm^2/s
- Epidermis/water partition coefficient [4]: 6.0E+02
- Stratum corneum diffusivity [4]: 2.0E−11 cm^2/s
- Stratum corneum/water partition coefficient [4]: 2.0E+03
- Vehicle diffusivity [4]: 6.2E−09 cm^2/s
- Vehicle/water partition coefficient [4]: 4.0E+05
- In vivo CLint scaled [5]: 121.7 l/h/kg liver
- AUC0 − t Fold Difference (Simulated Mean/Observed Mean) ([6]; Day 1): 1.4
- Cmax Fold Difference (Simulated Mean/Observed Mean) ([6]; Day 1): 1.2
- AUC0 − t Fold Difference (Simulated Mean/Observed Mean) ([6]; Day 4): 1.4
- Cmax Fold Difference (Simulated Mean/Observed Mean) ([6]; Day 4): 0.6
Compound: CCCCC(CC)COC(=O)C(C#N)=C(c1ccccc1)c1ccccc1 (stereo not shown) [Octocrylene, octocrylene]
- Dermal delivery (Epidermis + dermis + receptor fluid), 14C-octocrylene ([8]; 24 h, mean, ref SCCS (2021)): 0.15%
- Dermis, distribution of 14C-octocrylene ([8]; 24 h, mean, ref SCCS (2021)): 0.012%
- Epidermis, distribution of 14C-octocrylene ([8]; 24 h, mean, ref SCCS (2021)): 0.14%
- Receptor fluid, distribution of 14C-octocrylene ([8]; 24 h, mean, ref SCCS (2021)): 0.0001%
- Skin excess, distribution of 14C-octocrylene ([8]; 24 h, mean, ref SCCS (2021)): 97.96%
- Total recovery, 14C-octocrylene ([8]; 24 h, mean, ref SCCS (2021)): 98.8%
- Total strips (1–20), distribution of 14C-octocrylene ([8]; 24 h, mean, ref SCCS (2021)): 0.69%
- absorbed dose into receptor fluid [8, 10]: negligible
- dermal delivered fraction of the applied dose [8, 10]: less than 0.4%
- Observed AUC0 − t, Geometric mean ([7]; Day 1): 20.0 ng·h/mL
- Observed AUC0 − t, Range ([7]; Day 1): 6.4 to 38.1 ng·h/mL
- Observed Cmax, Range ([7]; Day 1): 0.5 to 3.6 ng/mL
- Observed AUC0 − t, Geometric mean ([7]; Day 4): 94.7 ng·h/mL
- Observed AUC0 − t, Range ([7]; Day 4): 41.4 to 210.0 ng·h/mL
- Observed Cmax, Range ([7]; Day 4): 2.6 to 38.7 ng/mL

Compound: CC(C)NCC(O)COc1cccc2ccccc12 (stereo not shown) [propranolol]
- bound to plasma [9]: 90%–95
